Experimental data: ChEMBL document CHEMBL1132476, “Design and synthesis of novel alpha(1)(a) adrenoceptor-selective antagonists. 1. Structure-activity relationship in dihydropyrimidinones” (J Med Chem, 1999)
Several values for one entry are separate records, joined by “and”; a condition that tells them apart may be missing. Equal values may be shown once.

Legend:
[1] = biological target: T1, Alpha-1D adrenergic receptor (Homo sapiens, UniProt P25100); test: In vitro binding affinity against Alpha-1D adrenergic receptor of cloned human receptor.
T1 sequence (P25100 whole entry): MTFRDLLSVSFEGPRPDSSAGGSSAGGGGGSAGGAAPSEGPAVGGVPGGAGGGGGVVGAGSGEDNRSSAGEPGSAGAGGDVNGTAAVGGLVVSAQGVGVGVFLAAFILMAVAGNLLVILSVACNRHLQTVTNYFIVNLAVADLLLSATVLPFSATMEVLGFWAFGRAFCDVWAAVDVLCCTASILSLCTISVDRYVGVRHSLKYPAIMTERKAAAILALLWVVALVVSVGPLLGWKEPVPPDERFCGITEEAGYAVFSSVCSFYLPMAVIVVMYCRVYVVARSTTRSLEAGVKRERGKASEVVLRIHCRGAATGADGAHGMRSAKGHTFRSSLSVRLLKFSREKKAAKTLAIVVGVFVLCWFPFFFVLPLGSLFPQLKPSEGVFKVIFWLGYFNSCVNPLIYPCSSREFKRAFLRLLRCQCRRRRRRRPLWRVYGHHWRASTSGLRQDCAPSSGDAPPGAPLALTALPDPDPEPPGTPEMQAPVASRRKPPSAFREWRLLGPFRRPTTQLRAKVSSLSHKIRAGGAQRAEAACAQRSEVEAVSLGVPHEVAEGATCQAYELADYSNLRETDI

[2] = biological target: T2, Alpha-1B adrenergic receptor (Homo sapiens, UniProt P35368); test: In vitro binding affinity against Alpha-1B adrenergic receptor of cloned human receptor.
T2 sequence (P35368 whole entry): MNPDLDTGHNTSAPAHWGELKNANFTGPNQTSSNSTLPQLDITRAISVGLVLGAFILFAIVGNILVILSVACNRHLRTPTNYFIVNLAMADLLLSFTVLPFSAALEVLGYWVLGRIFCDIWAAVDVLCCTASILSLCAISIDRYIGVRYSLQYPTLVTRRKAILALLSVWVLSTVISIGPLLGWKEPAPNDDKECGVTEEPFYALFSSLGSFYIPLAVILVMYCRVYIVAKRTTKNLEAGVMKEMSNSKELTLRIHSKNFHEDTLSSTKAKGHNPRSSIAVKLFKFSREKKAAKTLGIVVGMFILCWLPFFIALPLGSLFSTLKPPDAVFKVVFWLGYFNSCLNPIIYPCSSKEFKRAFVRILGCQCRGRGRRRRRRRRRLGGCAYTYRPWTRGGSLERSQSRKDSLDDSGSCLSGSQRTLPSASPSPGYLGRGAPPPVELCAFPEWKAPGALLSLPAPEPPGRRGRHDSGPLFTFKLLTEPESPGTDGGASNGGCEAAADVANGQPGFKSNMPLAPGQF

[3] = biological target: T3, Alpha-1A adrenergic receptor (Homo sapiens, UniProt P35348); test: In vitro binding affinity against Alpha-1A adrenergic receptor of cloned human receptor.
T3 sequence (P35348 whole entry): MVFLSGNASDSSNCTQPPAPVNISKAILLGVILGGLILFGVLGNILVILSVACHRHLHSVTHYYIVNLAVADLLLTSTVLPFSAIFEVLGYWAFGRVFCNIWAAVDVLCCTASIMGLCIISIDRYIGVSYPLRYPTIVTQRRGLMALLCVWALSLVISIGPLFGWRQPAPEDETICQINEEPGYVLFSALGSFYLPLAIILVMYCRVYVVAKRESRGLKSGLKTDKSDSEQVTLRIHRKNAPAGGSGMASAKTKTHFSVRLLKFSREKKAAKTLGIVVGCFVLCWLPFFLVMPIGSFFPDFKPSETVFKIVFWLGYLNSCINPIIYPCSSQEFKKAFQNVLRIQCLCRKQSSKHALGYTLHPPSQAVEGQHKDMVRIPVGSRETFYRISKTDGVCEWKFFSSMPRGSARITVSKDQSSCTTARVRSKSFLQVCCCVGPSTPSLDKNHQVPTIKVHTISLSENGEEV

[4] = biological target: T4, Alpha-1A adrenergic receptor (Rattus norvegicus, UniProt P43140); test: In vitro binding affinity against Alpha-1A adrenergic receptor in isolated prostate tissue of rat; assay type: tissue-based, Prostate gland
T4 sequence (P43140 whole entry): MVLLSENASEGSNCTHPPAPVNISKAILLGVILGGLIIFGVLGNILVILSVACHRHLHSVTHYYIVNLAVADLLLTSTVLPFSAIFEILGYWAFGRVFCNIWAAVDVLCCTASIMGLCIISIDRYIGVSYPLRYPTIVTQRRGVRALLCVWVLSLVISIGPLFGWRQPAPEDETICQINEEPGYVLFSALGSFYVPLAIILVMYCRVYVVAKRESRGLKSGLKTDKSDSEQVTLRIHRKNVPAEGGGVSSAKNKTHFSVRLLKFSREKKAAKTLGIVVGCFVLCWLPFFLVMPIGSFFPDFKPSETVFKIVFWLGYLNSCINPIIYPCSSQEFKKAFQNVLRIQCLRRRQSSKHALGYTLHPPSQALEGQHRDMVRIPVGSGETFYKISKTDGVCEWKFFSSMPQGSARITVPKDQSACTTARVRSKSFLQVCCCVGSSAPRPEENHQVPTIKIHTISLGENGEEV

Canis familiaris = organism: Canis familiaris; test: Antagonism against phenylephrine induced contractions in isolated prostate tissue of dog; assay type: functional, Canis lupus familiaris, Prostate gland
How it was run: (§1)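 Isolated prostate strips (rat or dog) contracted with phenylephrine as agonist. Antagonist potency is expressed as Kb, derived from the shift in the agonist response by a previously published method.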

Rattus norvegicus = organism: Rattus norvegicus; test: Antagonism against phenylephrine induced contractions in isolated prostate tissue of rat; assay type: functional, Prostate gland
How it was run: as §1

Homo sapiens = organism: Homo sapiens; test: Antagonism against phenylephrine induced contractions in isolated prostate tissue of human; assay type: functional; conditions: Prostate gland

Row | Compound | Ki [1] | Ki [2] | Ki [3] | Ki [4] [nM] | Kb (Canis familiaris) [nM] | Kb (Rattus norvegicus) [nM] | Kb (Homo sapiens) [nM]
1 | COC(=O)C1=C(C)NC(=O)N(C(=O)NCCCN2CCC(C(=O)OC)(c3ccccc3)CC2)C1c1ccc(C)cc1 (centres undefined) | 220 nM | 77 nM | 8 nM |  |  |  | 
2 | COC(=O)C1(c2ccccc2)CCN(CCCNC(=O)N2C(=O)NC(C)=C(C(N)=O)C2c2ccc([N+](=O)[O-])cc2)CC1 (centres undefined) | 140 nM | 100 nM | 0.7 nM |  |  |  | 
3 | COC(=O)C1=C(C)NC(=O)N(C(=O)NCCCN2CCC(C(=O)OC)(c3ccccc3)CC2)C1c1cccc(Cl)c1 (centres undefined) | 180 nM | 50 nM | 1.1 nM |  |  |  | 
4 | COC(=O)C1=C(C)NC(=O)N(C(=O)NCCCN2CCC(C(=O)OC)(c3ccccc3)CC2)C1c1ccc(F)cc1 (centres undefined) | 180 nM | 78 nM | 1.2 nM |  |  |  | 
5 | COC(=O)C1(c2ccccc2)CCN(CCCNC(=O)N2C(=O)NC(C)=C(C(=O)O)C2c2ccc([N+](=O)[O-])cc2)CC1 (centres undefined) | 2600 nM | 1600 nM | 10 nM |  |  |  | 
6 | CCOC(=O)C1=C(C)NC(=O)N(C(=O)NCCCN2CCC(C(=O)OC)(c3ccccc3)CC2)C1c1ccc([N+](=O)[O-])cc1 (centres undefined) | 91 nM | 15 nM | 0.3 nM |  |  |  | 
7 | COC(=O)C1=C(C)NC(=O)N(C(=O)NCCCN2CCC(C(=O)OC)(c3ccccc3)CC2)C1c1ccc2nonc2c1 (centres undefined) | 93 nM | 27 nM | 0.1 nM |  |  |  | 
8 | COC(=O)C1=C(C)NC(=O)N(C(=O)NCCCN2CCC(c3ccccc3)(c3ccccc3)CC2)C1c1ccc([N+](=O)[O-])cc1 (centres undefined) | 120 nM | 27 nM | 5 nM |  |  |  | 
9 | COC(=O)C1=C(C)NC(=O)N(C(=O)NCCCN2CCC(C(=O)OC)(c3ccccc3)CC2)C1c1ccc(Cl)cc1 (centres undefined) | 170 nM | 48 nM | 4.5 nM |  |  |  | 
10 | CCC1=C(C(=O)OC)C(c2ccc([N+](=O)[O-])cc2)N(C(=O)NCCCN2CCC(C(=O)OC)(c3ccccc3)CC2)C(=O)N1 (centres undefined) | 87 nM | 37 nM | 0.8 nM |  |  |  | 
11 | COC(=O)C1=C(C)NC(=O)N(C(=O)NCCCN2CCC(C(=O)OC)(c3ccccc3)CC2)C1c1cccc(F)c1 (centres undefined) | 150 nM | 67 nM | 1.5 nM |  |  |  | 
12 | CCC1=C(C(N)=O)C(c2ccc([N+](=O)[O-])cc2)N(C(=O)NCCCN2CCC(C(=O)OC)(c3ccccc3)CC2)C(=O)N1 (centres undefined) |  |  |  | 0.58 | 0.85 | 2 | 0.04
13 | CCC1=C(C(=O)NC)C(c2ccc([N+](=O)[O-])cc2)N(C(=O)NCCCN2CCC(C(=O)OC)(c3ccccc3)CC2)C(=O)N1 (centres undefined) | 398 nM | 139 nM | 1.2 nM |  |  |  | 
14 | COC(=O)C1=C(C)NC(=O)N(C(=O)NCCCN2CCC(C(=O)OC)(c3ccccc3)CC2)C1c1cccc(C)c1 (centres undefined) | 320 nM | 110 nM | 1.8 nM |  |  |  | 
15 | CCC1=C(C(N)=O)C(c2ccc(F)cc2F)N(C(=O)NCCCN2CCC(C(=O)OC)(c3ccccc3)CC2)C(=O)N1 (centres undefined) | 440 nM | 340 nM |  |  |  |  | 
16 | CNC(=O)C1=C(C)NC(=O)N(C(=O)NCCCN2CCC(C(=O)OC)(c3ccccc3)CC2)C1c1ccc([N+](=O)[O-])cc1 (centres undefined) | 270 nM | 100 nM | 2.1 nM |  |  |  | 
17 | COC(=O)C1=C(C)NC(=O)N(C(=O)NCCCN2CCC(C(=O)OC)(c3ccccc3)CC2)C1c1ccc([N+](=O)[O-])cc1 (centres undefined) | 180 nM and 100 nM and 80 nM | 81 nM and 28 nM and 19 nM | 0.4 nM and 0.5 nM and 2.1 nM |  |  |  | 
18 | COC(=O)C1=C(C)NC(=O)N(C(=O)NCCCN2CCC(C(=O)OC)(c3ccccc3)CC2)C1c1ccc(F)cc1F (centres undefined) | 180 nM | 88 nM | 0.2 nM |  |  |  | 
